TDP2 inh: human TDP2 enzyme inhibitors, primary screen, biochemical, epi absorbance, recombinant enzyme; inhibition, % at 12.8 µM; T5PNP hydrolysis, p-nitrophenol absorbance 415 nm; actives 0.34% (n = 370,000); Tyrosyl-DNA phosphodiesterase 2 (Homo sapiens), O95551;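 active = inhibition above the mean of all tested compounds plus 3 SD, set per campaign, cut at about 25% in these data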;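 note: 0% = DMSO with enzyme and 100% = buffer with substrate but no TDP2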
Target sequence (O95551 whole entry, looked up): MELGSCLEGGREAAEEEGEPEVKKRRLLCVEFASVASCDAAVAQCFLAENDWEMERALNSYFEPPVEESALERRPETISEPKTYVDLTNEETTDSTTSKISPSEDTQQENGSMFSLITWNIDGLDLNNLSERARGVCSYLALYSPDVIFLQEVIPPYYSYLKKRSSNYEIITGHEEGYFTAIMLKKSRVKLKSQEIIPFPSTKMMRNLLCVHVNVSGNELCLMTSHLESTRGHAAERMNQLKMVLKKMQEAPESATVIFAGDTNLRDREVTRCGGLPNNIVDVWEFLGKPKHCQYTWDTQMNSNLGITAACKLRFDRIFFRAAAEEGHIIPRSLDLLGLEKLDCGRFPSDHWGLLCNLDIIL
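Test system: Human TDP2 enzyme | Reagent: 5 mM T5PNP | Compound dosing: 12.8 µM single point, 1% DMSO | Incubation: Enzyme reaction with compound for 2 h at 37 °C | Technique: p-Nitrophenol epi absorbance | Read-out: % inhibition relative to enzyme-containing and enzyme-free wells | Benchmarks: High control without enzyme, low control DMSO plus TDP2 | Replicates: Singlicate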
PAD4 inh: human PAD4 inhibitors, primary screen, biochemical, fluorescence polarization, 1536-well format; Protein-arginine deiminase type-4 (Homo sapiens), Q9UM07; recombinant PAD4, RCA probe fluorescence polarization; inhibition, % at 6.36 µM; actives 0.41% (n = 330,000); AID 485272, 2010;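 active = percent inhibition above a cutoff equal to the mean of all tested compounds plus 3 SD, cut at about 15% in these data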;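 note: 0% = PAD4 with RCA probe and DMSO and 100% = probe without PAD4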
Fh CTSL1 inh: Fasciola hepatica cathepsin L1 inhibitors, primary screen, counter-screen for PFM18AAP inhibitor project, biochemical, QFRET, fluorogenic peptide substrate. recombinant F. hepatica cathepsin L1, Z-Leu-Arg-MCA fluorescence. AID 1906, 2009. actives 0.49% (n = 300,000). inhibition, % at 5.96 µM;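 active = inhibition above the mean of all tested compounds plus 3 SD, set per screening campaign, cut at about 17% in these data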;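 note: 0% = plate median of test compound wells and 100% = 1 µM Z-Phe-Ala-diazomethylketone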
GSTO1 counter: inhibitors of recombinant GSTO1, primary screen, counter-screen for RBBP9 inhibitor project, biochemical, fluorescence polarization; Glutathione S-transferase omega-1 (Homo sapiens), P78417; activity-based probe fluorescence polarization; inhibition, % at 5.96 µM; actives 1.1% (n = 300,000); AID 1974, 2009;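 active = inhibition above the campaign mean inhibition plus 3 SD, cut at about 35% in these data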;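 note: 0% = GSTO1-1 with DMSO and 100% = wells lacking GSTO1-1 enzyme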
Target sequence (P78417 whole entry, looked up): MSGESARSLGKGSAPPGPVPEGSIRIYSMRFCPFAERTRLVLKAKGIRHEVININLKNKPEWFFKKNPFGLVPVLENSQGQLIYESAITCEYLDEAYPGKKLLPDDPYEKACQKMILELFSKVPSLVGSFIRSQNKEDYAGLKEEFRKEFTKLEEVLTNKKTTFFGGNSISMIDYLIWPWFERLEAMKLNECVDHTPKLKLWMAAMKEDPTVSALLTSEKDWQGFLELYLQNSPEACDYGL
Apaf1 inhib: inhibitors of human Apaf-1 apoptosome, primary screen, biochemical, DEVD-Rh110 fluorescence, uHTS | Apoptotic protease-activating factor 1 (Homo sapiens), O14727 | reconstituted apoptosome caspase-3 activity | inhibition, % at 20 µM | actives 0.71% (n = 330,000); active = inhibition of at least 40% at 20 µM;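 note: plate controls were DMSO wells for no effect and DEVD-CHO caspase inhibitor wells for full effect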
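Material: reconstituted apoptosome with Apaf-1, cytochrome c, caspase-9, procaspase-3, dATP / Buffer or medium: pH 7.5 Hepes buffer with CHAPS, BSA, DTT / Also added: cytochrome c with DEVD-Rh110 / Schedule: compound with Apaf-1, dATP, procaspase-3 30 min, then 50 min reaction, room temperature / Technique: rhodamine 110 fluorescence at Ex 480/Em 540 nm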
GSTO1 inh conf: GSTO1 inhibitor hit confirmation, counter-screen for RBBP9 inhibitor project, biochemical, fluorescence polarization, triplicate. actives 54% (n = 2,400). AID 2176, 2009. recombinant GSTO1, probe fluorescence polarization. shares compounds with GSTO1 counter. inhibition, % at 5.96 µM;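 active = inhibition above the primary screen's cutoff, its mean inhibition plus 3 SD, cut at about 35% in these data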;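 note: loss of polarization as inhibitors block binding of rhodamine sulfonate ester activity probe; 0% = GSTO1 with DMSO and 100% = wells lacking GSTO1 enzyme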
GSTO1 ABPP inh: inhibitors of purified human GSTO1, late-stage follow-up, biochemical, gel ABPP, SE-Rh probe, percent inhibition; actives 30% (n = 130); AID 463110, 2010; recombinant GSTO1, gel ABPP SE-Rh probe fluorescence; shares compounds with GSTO1 counter; inhibition, % at 1 µM;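 active = inhibition of the enzyme GSTO1 above about 75%, limit read from the data; inactive = inhibition below that limit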
Starred values were filed as active, the others as inactive; nt = not tested or not shown. A selection: hits, their analogues and other compounds. The true share with any hit is near 1.8%.

SMILES	TDP2 inh	PAD4 inh	Fh CTSL1 inh	GSTO1 counter	Apaf1 inhib	GSTO1 inh conf	others
CCc1noc(C)c1C(=O)N1CCN(CC(=O)OC)CC1	1	nt	nt	nt	nt	nt
CCCNC(=O)COC(=O)c1c2c(nc3ccccc13)CCC2	4	5	-5	47*	-2	2
CC(C)CC(NS(=O)(=O)c1cccc(C(=O)O)c1)C(=O)O (stereo not given)	11	3	2	51*	-1	3
CCOc1cc(/C=C2/C(=N)N3N=C(CC)SC3=NC2=O)ccc1OC(=O)c1ccco1	9	0	-1	3	8	nt
COc1ccc(S[C@]2(C(=O)N3CCN(C(C)=O)CC3)CC(=O)N[C@@H]2c2ccc(OC)cc2)cc1	-4	nt	nt	nt	nt	nt
COC(=O)c1cc(NC(=O)NC2CCCCN(Cc3ccc(Cl)cc3)C2=O)cc(C(=O)OC)c1 (stereo not given)	0	nt	nt	nt	nt	nt
COc1c(-c2ccc(O)c(O)c2)oc2cc(O)cc(O)c2c1=O	1	-6	1	41*	10	22
CCN1/C(=C/C=C/C=C/C=C/c2sc3ccccc3[n+]2CC)Sc2ccccc21	-5	-38	3	-31	2	nt
COc1ccc(S(=O)(=O)N(C(=O)c2ccco2)c2cc3sc(=O)oc3c3ccccc23)cc1	6	9	0	64*	15	19
Cc1ccc2[nH]c(=O)c(C(c3nnnn3Cc3ccccc3)N3CCc4ccccc43)cc2c1 (stereo not given)	0	-11	4	5	29	nt
Oc1ccc(/C=N/Nc2cccc3cccnc23)c(O)c1	0	-1	5	38*	-4	6
O=C1CC(N(O)c2ccccc2)C(=O)N1c1cc(Cl)cc(Cl)c1 (stereo not given)	-1	15*	0	68*	20	3
Cc1c(C=O)c2ccccn2c1C(=O)c1ccc(F)cc1	-16	-3	5	39*	7	6
O=C(CCl)Nc1nc(-c2ccco2)c(-c2ccco2)s1	5	3	21*	88*	12	88*
O=C(CCl)N1c2ccccc2SCC1c1ccccc1 (stereo not given)	13	4	-1	86*	9	94*	GSTO1 ABPP inh=75*
COc1ccc(-c2nnc(SCC(=O)NN=Cc3c(O)ccc4ccccc34)n2-c2ccc(OC)cc2)cc1	-7	nt	nt	nt	nt	nt
Cc1[nH]n(-c2ccccc2)c(=O)c1Sc1ccc(Cl)cc1	10	-4	1	9	21	nt
C/C(=N\NC(=O)c1cc(O)ccc1O)c1cccc(NC(=O)c2ccc(Cl)cc2)c1	14	-6	-1	85*	26	19
NC(=O)c1ncn([C@@H]2O[C@H](C(=O)N[C@H](Cc3ccccc3)C(=O)O)[C@@H](O)[C@H]2O)n1	-2	nt	nt	nt	nt	nt
O=C(NCCCc1ccccc1)OC1CC2CC1[C@H]1CCCCN1C2 (stereo not given in full)	9	nt	nt	nt	nt	nt
CCOC(=O)c1sc(N(Cc2ccccc2)C(=O)CCl)nc1C	1	5	22*	84*	23	92*
CC(=O)Oc1ccc(N(C(C)=O)S(=O)(=O)c2cccs2)c2ccccc12	8	-5	-18	52*	-24	14
O=C(O)C1Nc2ccc(OC(F)(F)F)cc2C2C=CCC12 (stereo not given)	nt	1	-4	48*	24	19
O=C1Nc2ccccc2N2CCCC12 (stereo not given)	nt	-12	71*	69*	78*	77*
Cc1cc(Nc2cccc(C(=O)O)c2)n2ncnc2n1	8	-2	-8	86*	-3	5
SMILES	TDP2 inh	PAD4 inh	Fh CTSL1 inh	GSTO1 counter	Apaf1 inhib	GSTO1 inh conf	others
COc1ccc(CN2C(=O)[C@]3(NCCc4c3[nH]c3ccc(OC)cc43)c3cc(Br)ccc32)cc1	-3	nt	nt	nt	nt	nt
O=C(CCl)Nc1cccc2ncccc12	10	-1	14	69*	-5	77*
CC1(O)C(=O)C=C2C=C(c3ccsc3)OC=C2C1=O (stereo not given)	nt	1	1	46*	6	25
N#C/C(=C\c1c(N2CCC(C(N)=O)CC2)nc2ccccn2c1=O)C(=O)NCc1ccco1	-6	1	-1	45*	-3	8
CCCOc1cc(N)ccc1C(=O)OCCN(CC)CC	-5	-2	-5	6	-7	nt
Oc1ccc(-c2nc(-c3ccc(O)c(O)c3)cs2)cc1	-3	1	-1	47*	-1	6
COc1ccc(NC(=O)NCCCN2CCN(c3ccc(F)cc3)CC2)cc1OC	5	nt	nt	nt	nt	nt
C#CCN1CC(N(C)CCOC(=O)CCCc2ccccc2)CS1(=O)=O (stereo not given)	5	nt	nt	nt	nt	nt
O=c1c(-c2ccc(Br)cc2)coc2c(CN3CCCCC3)c(O)ccc12	-6	nt	nt	nt	6	nt
CCN(CC)c1ccc(NS(=O)(=O)c2ccc3c(c2)oc(=O)n3C)c(C)c1	2	-2	2	70*	6	70*
Cc1ccc(NC(=O)C2CCN(c3nnc(-n4cccc4)s3)CC2)c(C)c1	2	nt	nt	nt	nt	nt
COC(=O)CCC(=O)OC1(C)C(=O)C=C2C=C(C3CC3)N(Cc3ccco3)C=C2C1=O (stereo not given)	17	-3	0	38*	25	17
C/C(=N\NC(=O)c1cc(O)cc(O)c1)c1ccc(NC(=O)Cc2ccccc2)cc1	7	-1	-3	38*	8	47*
Cc1sc2ncnc(N[C@@H](CCC(=O)O)C(=O)O)c2c1C	-9	3	1	-2	0	nt
Cc1cc(C(=O)CN2C(=O)c3ccccc3S2(=O)=O)c(C)n1CC1CCCO1 (stereo not given)	6	6	1	73*	1	5
Cc1cc2ccccc2n1CCNC(=O)C1CCCC1	-14	-1	2	8	6	nt
Cc1c(C)n(Cc2ccc(-c3ccccc3C(=O)O)cc2)c2ccc(C(=O)N[C@@H](C)c3ccc(Br)cc3)cc12	3	nt	nt	nt	nt	nt
O=C(c1ccco1)N1CCN(C(=O)c2ccco2)CC1	-4	nt	nt	nt	nt	nt
Nc1ccc2ccc(O)cc2c1	-6	nt	nt	nt	nt	nt
O=C1CC(NC(=O)C(F)(F)F)=NN1c1ccccc1	8	-13	-1	44*	7	10

Bioassay records: PubChem, several laboratories
